Among the data in ChEMBL document CHEMBL4138059, “Novel bivalent securinine mimetics as topoisomerase I inhibitors” (Medchemcomm, 2017) are inhibition, Activity and Ratio values, retold here.

Activity calls are given as the source filed them. No cut-off for these calls is given here.

The target of test [1] is T1, Topoisomerase I (Bos taurus) (UniProt Q2HPH0).
T1 sequence (whole entry): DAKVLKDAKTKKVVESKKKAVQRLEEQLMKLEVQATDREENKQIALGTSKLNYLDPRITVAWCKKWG
In words: Inhibition of calf thymus topoisomerase 1 assessed as suppression of relaxation of supercoiled pBR322 DNA at 100 uM incubated for 0.5 hrs by bromophenol blue and xylene cyanol FF staining based electrophoresis method. The method, boiled down:
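Calf thymus Topo I with supercoiled pBR322 DNA and 100 μM compound, 37 °C for 0.5 h. Stopped with dye solution (bromophenol blue, xylene cyanol FF, glycerol). 1% agarose, 0.66 h in 1× TAE, then 5 μg mL-1 EB staining 0.5 h and UV imaging. Inhibition judged from supercoiled DNA remaining; camptothecin as control.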

Test [2] deals with T1, Topoisomerase I (Bos taurus). Nature of the test: Inhibition of calf thymus topoisomerase 1 assessed as increase in nicked DNA at 10 uM using supercoiled pBR322 DNA incubated for 0.5 hrs by ethidium bromide staining based DNA-cleavage assay.
For test [3] the target is unchanged. Nature of the test: Inhibition of calf thymus topoisomerase 1 assessed as increase in nicked DNA at 50 uM using supercoiled pBR322 DNA incubated for 0.5 hrs by ethidium bromide staining based DNA-cleavage assay. A digest of the protocol: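 Reaction: 20 units Topo I, 0.5 μg supercoiled pBR322 DNA, 50 or 100 μM compound in 40 μL Topo I buffer, 37 °C for 0.5 h. Terminated with 1% SDS, proteinase K 0.8 mg mL-1 at 50 °C for 10 min. Electrophoresis 60 V, 25 °C, 0.5 h, EB soak 0.5 μg mL-1, second run 0.5 h. Read-out: nicked versus other band intensities, UV.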

In test [4] the test system is DNA topoisomerase I (Bos taurus). Nature of the test: Induction of DNA intercalation assessed as reduction in topoisomerase 1-mediated DNA relaxation at 100 uM using supercoiled pBR322 DNA incubated for 0.5 hrs in presence of calf thymus topoisomerase 1 by electrophoresis method.
In test [5] the target is T1, Topoisomerase I (Bos taurus). In words: Potency index, ratio of enzyme inhibition of securinine to enzyme inhibition of test compound for inhibition of calf thymus topoisomerase 1 assessed as suppression of relaxation of supercoiled pBR322 DNA at 100 uM incubated for 0.5 hrs by bromophenol blue and xylene cyanol FF staining based electrophoresis method.
Test [6] has the same target. Nature of the test: Inhibition of calf thymus topoisomerase 1 assessed as reduction in topo1/DNA complex formation at 50 to 400 uM pre-incubated for 0.33 hrs before addition of supercoiled pBR322 DNA substrate by EMSA. A digest of the protocol:
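BSA added to Topo I buffer, then four units calf thymus Topo I and compound (50, 100, 200 or 400 μM), standing 0.33 h. 0.1 μg pBR322 DNA added, 37 °C for 0.5 h. Electrophoresis at 1 V cm-1, 4 °C, 8 h on 1% gel containing EB; bands under UV.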
(A gel shift assay detects complexes by their altered migration in electrophoresis.)

With `CCCN(C(=O)[C@H]1CCCC[C@H]1C(=O)N(CCC)[C@H]1CC2=CC(=O)O[C@@]23C[C@@H]1N1CCCC[C@@H]13)[C@@H]1CC2=CC(=O)O[C@@]23C[C@@H]1N1CCCC[C@@H]13`, the inhibition entry in test [1] is “Active”.

For the molecule `CCCN(C(=O)CCCCC(=O)N(CCC)[C@H]1CC2=CC(=O)O[C@@]23C[C@@H]1N1CCCC[C@@H]13)[C@@H]1CC2=CC(=O)O[C@@]23C[C@@H]1N1CCCC[C@@H]13`, the inhibition result in test [2] and in test [3] was “inactive” throughout. In test [1], the inhibition entry was “Active”.

In the case of `CCCN(C(=O)Cc1cccc(CC(=O)N(CCC)[C@H]2CC3=CC(=O)O[C@@]34C[C@@H]2N2CCCCC24)c1)C1CC2=CC(=O)O[C@@]23C[C@@H]1N1CCCCC13` (single isomer, unassigned), in test [1], the inhibition entry is “Active”. Besides, in test [4], the result was inactive.

As to `CCCN(C(=O)c1ccccc1C(=O)N(CCC)[C@H]1CC2=CC(=O)O[C@@]23C[C@@H]1N1CCCCC13)C1CC2=CC(=O)O[C@@]23C[C@@H]1N1CCCC[C@@H]13` (single isomer, unassigned), the inhibition entry in test [1] is “Active”. Also, the outcome in test [4] was inactive.

Take `O=C1C=C2C=C[C@@H]3C[C@@]2(O1)[C@H]1CCCCN31`: the inhibition entry in test [1] was “Active”.

In the case of `CCCN(C(=O)CCCC(=O)N(CCC)[C@H]1CC2=CC(=O)O[C@@]23C[C@@H]1N1CCCC[C@@H]13)[C@@H]1CC2=CC(=O)O[C@@]23C[C@@H]1N1CCCC[C@@H]13`, in test [1], the inhibition result is “Active”.

As to `CCCN(C(=O)Cc1ccccc1CC(=O)N(CCC)[C@H]1CC2=CC(=O)O[C@@]23C[C@@H]1N1CCCC[C@@H]13)[C@@H]1CC2=CC(=O)O[C@@]23C[C@@H]1N1CCCC[C@@H]13`, the inhibition result in test [1] was “Active”. Besides, the outcome in test [4] was inactive.

In the case of `CCCN(C(=O)[C@H]1CC[C@H](C(=O)N(CCC)[C@H]2CC3=CC(=O)O[C@@]34C[C@@H]2N2CCCC[C@@H]24)CC1)[C@@H]1CC2=CC(=O)O[C@@]23C[C@@H]1N1CCCC[C@@H]13`, the inhibition result in test [1] was “Active”.

With `CC[C@@]1(O)C(=O)OCc2c1cc1n(c2=O)Cc2cc3ccccc3nc2-1`, the inhibition entry in test [2], in test [1] and in test [3] was “Active” in each case.

On to `CCCN(C(=O)[C@H]1CCC[C@@H](C(=O)N(CCC)[C@H]2CC3=CC(=O)O[C@@]34C[C@@H]2N2CCCC[C@@H]24)C1)[C@@H]1CC2=CC(=O)O[C@@]23C[C@@H]1N1CCCC[C@@H]13`, for which the inhibition entry in test [2] and in test [3] was “inactive” in each case. In test [1], the inhibition result is “Active”.

Take `CCCN(C(=O)c1cccc(C(=O)N(CCC)[C@H]2CC3=CC(=O)O[C@@]34C[C@@H]2N2CCCCC24)c1)C1CC2=CC(=O)O[C@@]23C[C@@H]1N1CCCC[C@@H]13` (single isomer, unassigned): the inhibition entry in test [2] and in test [1] was “Active” throughout. Also, the Ratio in test [5] turned out to be 3. The outcome in test [4] was inactive. The inhibition result in test [6] was “Dose-dependent effect”.

Regarding `CCCN(C(=O)c1ccc(C(=O)N(CCC)[C@H]2CC3=CC(=O)O[C@@]34C[C@@H]2N2CCCCC24)cc1)C1CC2=CC(=O)O[C@@]23C[C@@H]1N1CCCC[C@@H]13` (single isomer, unassigned), in test [1], the inhibition result was “Active”. In addition, the outcome in test [4] was inactive.

Take `CCCN(C(=O)Cc1ccc(CC(=O)N(CCC)[C@H]2CC3=CC(=O)O[C@@]34C[C@@H]2N2CCCC[C@@H]24)cc1)[C@@H]1CC2=CC(=O)O[C@@]23C[C@@H]1N1CCCC[C@@H]13`: the inhibition entry in test [1] was “Active”. In addition, in test [4], the result was inactive.

In the case of `CCCN(C(=O)c1ccccc1)[C@H]1CC2=CC(=O)O[C@@]23C[C@@H]1N1CCCC[C@@H]13`, the inhibition entry in test [2] and in test [3] was “inactive” each time. In addition, in test [1], the inhibition result was “Active”.
